# Results from ChEMBL document CHEMBL1145196, “Medicinal chemistry driven approaches toward novel and selective serotonin 5-HT6 receptor ligands” (J Med Chem, 2005).
# Target: T1, 5-hydroxytryptamine receptor 6 (Homo sapiens, UniProt P50406)
# Assay: Inhibition of [3H]LSD binding to human 5-hydroxytryptamine 6 receptor expressed in HEK293 cells
# Format: cell-based
# Conditions: not given
# Summary of the method: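 Bound ligand collected on polyethylenimine-pretreated glass fiber filters, washed with 50 mM Tris Cl pH 7.4, counted by liquid scintillation. Nonspecific binding defined with 100 µM serotonin. Competition data fitted by LIGAND; triplicate determinations per point.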
# T1 sequence (P50406 whole entry): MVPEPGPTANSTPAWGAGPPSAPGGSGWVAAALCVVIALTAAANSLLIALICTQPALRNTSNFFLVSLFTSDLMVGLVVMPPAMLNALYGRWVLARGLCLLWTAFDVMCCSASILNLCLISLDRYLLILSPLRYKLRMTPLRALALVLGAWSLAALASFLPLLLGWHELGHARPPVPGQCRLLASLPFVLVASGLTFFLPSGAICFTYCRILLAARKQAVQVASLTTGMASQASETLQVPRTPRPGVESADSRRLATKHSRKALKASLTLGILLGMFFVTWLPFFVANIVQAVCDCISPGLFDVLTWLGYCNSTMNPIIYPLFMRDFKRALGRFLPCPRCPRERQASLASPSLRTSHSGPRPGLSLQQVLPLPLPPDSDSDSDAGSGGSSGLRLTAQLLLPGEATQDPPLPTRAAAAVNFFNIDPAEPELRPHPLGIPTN
row,Structure (SMILES),Ki [nM]
1,O=S(=O)(Nc1ccc2c(ccn2CCN2CCCC2)c1)c1c(Cl)nc2sccn12,9.8
2,Cc1cccc2c1N(C1CCN(S(=O)(=O)c3cccc4c(N(C)C)cccc34)CC1)C(=O)OC2,336
3,O=S(=O)(CCc1cccc2ccccc12)Nc1ccc2ccn(CCN3CCCC3)c2c1,195
4,O=S(=O)(Nc1ccc2ccn(CCN3CCCC3)c2c1)c1cccc2ccccc12,18.6
5,Cc1c(S(=O)(=O)Nc2ccc3[nH]cc(C(=O)C(=O)N(C)C)c3c2)sc2ccc(Cl)cc12,> 1000
6,CCN(CC)CCc1c[nH]c2ccc(NS(=O)(=O)c3cccc4c(Cl)cccc34)cc12,3.3
7,Cc1c(S(=O)(=O)Nc2ccc3[nH]cc(CCN4CCCC4)c3c2)sc2ccc(Cl)cc12,4
8,CNc1cc(NS(=O)(=O)c2ccc(N)cc2)nc(NC)n1,44.7
9,CCN(CC)CCn1ccc2cc(NS(=O)(=O)c3cccc4ccccc34)ccc21,116
10,Cc1cc2cc(NS(=O)(=O)c3c(Cl)nc4sccn34)ccc2n1CCN(C)C,74.6
11,Cc1c(S(=O)(=O)Nc2cccc3c2cc(C)n3CCN(C)C)sc2ccc(Cl)cc12,57.7
12,COc1ccc(Br)cc1S(=O)(=O)N1CCC(N2C(=O)OCc3cccc(C)c32)CC1,> 1000
13,COc1ccc(OC)c(S(=O)(=O)N2CCC(N3C(=O)OCc4cccc(C)c43)CC2)c1,131
14,CN(C)CCn1ccc2cc(NS(=O)(=O)c3ccc4ccccc4c3)ccc21,57.7
15,Cc1c(S(=O)(=O)Nc2ccc3[nH]cc(CN(C)C)c3c2)sc2ccc(Cl)cc12,5.3
16,CNc1cc(NS(=O)(=O)c2ccc(N)cc2)cc(NC)n1,14.8
17,CCCN(CCC)CCc1c[nH]c2ccc(NS(=O)(=O)c3ccc4ccccc4c3)cc12,3.9
18,Cc1cc2cc(NS(=O)(=O)c3cccc4ccccc34)ccc2n1CCN(C)C,124
19,O=S(=O)(Nc1ccc2c(ccn2CCCN2CCCCC2)c1)c1c(Cl)nc2sccn12,> 1000
20,O=S(=O)(Nc1ccc2[nH]cc(CCN3CCCC3)c2c1)c1ccc2ccccc2c1,4.3
21,Cc1c(S(=O)(=O)Nc2ccc3[nH]cc(C4CCN(C)CC4)c3c2)sc2ccc(Cl)cc12,1
22,CCN(CC)C(=O)C(=O)c1c[nH]c2ccc(NS(=O)(=O)c3cccc4ccccc34)cc12,> 1000
23,CN(C)CCc1c[nH]c2ccc(NS(=O)(=O)c3cccc4ccccc34)cc12,0.8
24,CCN(CC)CCn1ccc2cc(NS(=O)(=O)c3ccc4ccccc4c3)ccc21,140

row,Structure (SMILES),Ki [nM]
1,CN(C)CCc1c[nH]c2ccc(NS(=O)(=O)c3ccc4c(Cl)cccc4c3)cc12,0.2
2,O=S(=O)(Nc1ccc2c(ccn2CCN2CCCCC2)c1)c1c(Cl)nc2sccn12,31.4
3,Cc1c(S(=O)(=O)Nc2ccc3[nH]cc(CCN4CCOCC4)c3c2)sc2ccc(Cl)cc12,15.1
4,CN1CCC(c2c[nH]c3ccc(NS(=O)(=O)c4cccc5c(Cl)cccc45)cc23)CC1,9.6
5,CCCN(CCC)CCc1c[nH]c2ccc(NS(=O)(=O)c3sc4ccc(Cl)cc4c3C)cc12,0.5
6,CN(C)CCn1ccc2c(NS(=O)(=O)c3cccc4ccccc34)cccc21,64.7
7,CN(C)CCn1ccc2cc(NS(=O)(=O)Cc3ccccc3)ccc21,> 1000
8,Cc1cc2cc(NS(=O)(=O)c3ccc4ccccc4c3)ccc2n1CCN(C)C,85.8
9,O=S(=O)(Nc1ccc2ccn(CCN3CCCC3)c2c1)c1ccc2ccccc2c1,101
10,O=C1OCc2ccccc2N1C1CCN(S(=O)(=O)c2csc3ccccc23)CC1,126
11,Cc1c(S(=O)(=O)Nc2ccc3cc(C)n(CCN(C)C)c3c2)sc2ccc(Cl)cc12,> 1000
12,CCN(CC)CCc1c[nH]c2ccc(NS(=O)(=O)c3sc4ccc(Cl)cc4c3C)cc12,0.3
13,O=S(=O)(Nc1ccc2[nH]cc(CCN3CCOCC3)c2c1)c1ccc2ccccc2c1,132
14,CCN(CC)CCCc1c[nH]c2ccc(NS(=O)(=O)c3ccc4ccccc4c3)cc12,163
15,Cc1cccc2c1N(C1CCN(S(=O)(=O)c3csc4ccccc34)CC1)C(=O)OC2,124
16,O=S(=O)(Nc1ccc2[nH]cc(CCN3CCCC3)c2c1)c1cccc2ccccc12,4.5
17,CCN(CC)CCc1c[nH]c2ccc(NS(=O)(=O)c3ccc4ccccc4c3)cc12,40.8
18,O=S(=O)(Nc1ccc2[nH]cc(CCN3CCOCC3)c2c1)c1cccc2ccccc12,163
19,O=S(=O)(Nc1ccc2ccn(CCN3CCCC3)c2c1)c1c(Cl)nc2sccn12,52.2
20,CN(C)CCn1ccc2c(NS(=O)(=O)c3ccc4ccccc4c3)cccc21,14.9
21,CCN(CC)C(=O)C(=O)c1c[nH]c2ccc(NS(=O)(=O)c3cccc4cccnc34)cc12,> 1000
22,CCCCN(CCCC)CCc1c[nH]c2ccc(NS(=O)(=O)c3cccc4ccccc34)cc12,7.2
23,CCN(CC)CCn1ccc2cc(NS(=O)(=O)c3c(Cl)nc4sccn34)ccc21,97.3
24,Cc1c(S(=O)(=O)Nc2ccc3ccn(CCN4CCCC4)c3c2)sc2ccc(Cl)cc12,109

# Target: T1, 5-hydroxytryptamine receptor 6
# Assay: Binding affinity for human 5-hydroxytryptamine 6 receptor
# Conditions: not given
row,Structure (SMILES),Ki [nM]
1,CN1CCN(C2=Nc3ccccc3Oc3ccc(Cl)cc32)CC1 [LOXAPINE],< 50
2,CCc1[nH]c2ccc(OC)cc2c1CCN(C)C,< 50
3,COc1ccc2c(c1)c(CCN(C)C)cn2S(=O)(=O)c1ccccc1,< 50
4,OCCN1CCN(CCCN2c3ccccc3Sc3ccc(C(F)(F)F)cc32)CC1 [FLUPHENAZINE],< 50
5,CN1CCN(C2Cc3ccccc3Sc3ccc(Cl)cc32)CC1 (stereo not given) [CLOROTEPINE],< 50
6,CN1CC=C(c2cn(S(=O)(=O)c3cccc4ccccc34)c3ccc(F)cc23)CC1,< 50
7,CC(C)C[C@H]1C(=O)N2CCC[C@H]2[C@]2(O)O[C@](NC(=O)[C@@H]3C=C4c5cccc6[nH]c(Br)c(c56)C[C@H]4N(C)C3)(C(C)C)C(=O)N12 [BROMOCRIPTINE],< 50

# Target: T1, 5-hydroxytryptamine receptor 6
# Assay: Antagonist activity against cAMP accumulation in C6 cells expressing 5-hydroxytryptamine 6 receptor
# Format: functional, cell-based
# Conditions: Rattus norvegicus, filed as antagonist
# Summary of the method: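 C6 cells detached with trypsin 2 h before assay, seeded ~50 000 cells/well. Compounds added with or without forskolin for 30 min. Data are means of at least three separate experiments.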
row,Structure (SMILES),Activity
1,O=S(=O)(Nc1ccc2c(ccn2CCN2CCCC2)c1)c1c(Cl)nc2sccn12,Antagonist
2,Cc1cccc2c1N(C1CCN(S(=O)(=O)c3cccc4c(N(C)C)cccc34)CC1)C(=O)OC2,Antagonist
3,O=S(=O)(CCc1cccc2ccccc12)Nc1ccc2ccn(CCN3CCCC3)c2c1,Antagonist
4,CN1CCC(c2c[nH]c3ccc(NS(=O)(=O)c4cccc5ccccc45)cc23)CC1,Antagonist
5,O=S(=O)(Nc1ccc2ccn(CCN3CCCC3)c2c1)c1cccc2ccccc12,Antagonist
6,CCN(CC)CCn1ccc2cc(NS(=O)(=O)c3cccc4ccccc34)ccc21,Antagonist
7,Cc1cc2cc(NS(=O)(=O)c3c(Cl)nc4sccn34)ccc2n1CCN(C)C,Antagonist
8,Cc1c(S(=O)(=O)Nc2cccc3c2cc(C)n3CCN(C)C)sc2ccc(Cl)cc12,Antagonist
9,CN(C)C(=O)C(=O)c1c[nH]c2ccc(NS(=O)(=O)c3c(Cl)nc4sccn34)cc12,Antagonist
10,COc1ccc(OC)c(S(=O)(=O)N2CCC(N3C(=O)OCc4cccc(C)c43)CC2)c1,Antagonist
11,CN(C)CCn1ccc2ccc(NS(=O)(=O)c3ccc4ccccc4c3)cc21,Antagonist
12,CN(C)CCn1ccc2cc(NS(=O)(=O)c3ccc4ccccc4c3)ccc21,Antagonist
13,Cc1c(S(=O)(=O)Nc2ccc3[nH]cc(CN(C)C)c3c2)sc2ccc(Cl)cc12,Antagonist
14,Cc1cc2cc(NS(=O)(=O)c3cccc4ccccc34)ccc2n1CCN(C)C,Antagonist
15,Cc1c(S(=O)(=O)Nc2ccc3[nH]cc(C4CCN(C)CC4)c3c2)sc2ccc(Cl)cc12,Antagonist
16,O=C1OCc2ccccc2N1C1CCN(S(=O)(=O)c2cccc3cccnc23)CC1,Antagonist
17,CCN(CC)CCn1ccc2cc(NS(=O)(=O)c3ccc4ccccc4c3)ccc21,Antagonist
18,CN(C)CCc1c[nH]c2ccc(NS(=O)(=O)c3ccc4c(Cl)cccc4c3)cc12,Antagonist
19,O=S(=O)(Nc1ccc2c(ccn2CCN2CCCCC2)c1)c1c(Cl)nc2sccn12,Antagonist
20,Cc1c(S(=O)(=O)Nc2ccc3[nH]cc(CCN4CCOCC4)c3c2)sc2ccc(Cl)cc12,Antagonist

row,Structure (SMILES),Activity
1,CN1CCC(c2c[nH]c3ccc(NS(=O)(=O)c4cccc5c(Cl)cccc45)cc23)CC1,Antagonist
2,CN(C)CCn1ccc2c(NS(=O)(=O)c3cccc4ccccc34)cccc21,Antagonist
3,Cc1cc2cc(NS(=O)(=O)c3ccc4ccccc4c3)ccc2n1CCN(C)C,Antagonist
4,O=S(=O)(Nc1ccc2ccn(CCN3CCCC3)c2c1)c1ccc2ccccc2c1,Antagonist
5,O=C1OCc2ccccc2N1C1CCN(S(=O)(=O)c2csc3ccccc23)CC1,Antagonist
6,O=S(=O)(Nc1ccc2[nH]cc(CCN3CCOCC3)c2c1)c1ccc2ccccc2c1,Antagonist
7,CCN(CC)CCCc1c[nH]c2ccc(NS(=O)(=O)c3ccc4ccccc4c3)cc12,Antagonist
8,O=C1OCc2ccccc2N1C1CCN(S(=O)(=O)c2cccc3ccccc23)CC1,Antagonist
9,CCN(CC)C(=O)C(=O)c1c[nH]c2ccc(NS(=O)(=O)c3c(Cl)nc4sccn34)cc12,Antagonist
10,Cc1cccc2c1N(C1CCN(S(=O)(=O)c3csc4ccccc34)CC1)C(=O)OC2,Antagonist
11,O=S(=O)(Nc1ccc2[nH]cc(CCN3CCCC3)c2c1)c1cccc2ccccc12,Antagonist
12,O=S(=O)(Nc1ccc2[nH]cc(CCN3CCOCC3)c2c1)c1cccc2ccccc12,Antagonist
13,O=S(=O)(Nc1ccc2ccn(CCN3CCCC3)c2c1)c1c(Cl)nc2sccn12,Antagonist
14,CN(C)CCn1ccc2c(NS(=O)(=O)c3ccc4ccccc4c3)cccc21,Antagonist
15,Cc1cccc2c1N(C1CCN(S(=O)(=O)c3cccc4cccnc34)CC1)C(=O)OC2,Antagonist
16,CN(C)CCn1ccc2cc(NS(=O)(=O)c3c(Cl)nc4sccn34)ccc21,Antagonist
17,CCCCN(CCCC)CCc1c[nH]c2ccc(NS(=O)(=O)c3cccc4ccccc34)cc12,Antagonist
18,CCN(CC)CCn1ccc2cc(NS(=O)(=O)c3c(Cl)nc4sccn34)ccc21,Antagonist
19,Cc1c(S(=O)(=O)Nc2ccc3ccn(CCN4CCCC4)c3c2)sc2ccc(Cl)cc12,Antagonist

# Target: T1, 5-hydroxytryptamine receptor 6
# Assay: Agonist activity against cAMP accumulation in C6 cells expressing 5-hydroxytryptamine 6 receptor
# Format: functional, cell-based
# Conditions: Rattus norvegicus, filed as agonist
row,Structure (SMILES),Activity
1,CCN(CC)CCc1c[nH]c2ccc(NS(=O)(=O)c3sc4ccc(Cl)cc4c3C)cc12,Agonist
2,CCN(CC)CCc1c[nH]c2ccc(NS(=O)(=O)c3ccc(-c4ccccc4)cc3)cc12,Agonist

# Target: T1, 5-hydroxytryptamine receptor 6
# Assay: Partial agonist activity against cAMP accumulation in C6 cells expressing 5-hydroxytryptamine 6 receptor
# Format: functional, cell-based
# Conditions: Rattus norvegicus, filed as partial agonist
row,Structure (SMILES),Activity
1,CCN(CC)CCc1c[nH]c2ccc(NS(=O)(=O)c3cccc4c(Cl)cccc34)cc12,Partial agonist
2,Cc1c(S(=O)(=O)Nc2ccc3[nH]cc(CCN4CCCC4)c3c2)sc2ccc(Cl)cc12,Partial agonist
3,CCCN(CCC)CCc1c[nH]c2ccc(NS(=O)(=O)c3ccc4ccccc4c3)cc12,Partial agonist
4,O=S(=O)(Nc1ccc2[nH]cc(CCN3CCCC3)c2c1)c1ccc2ccccc2c1,Partial agonist
5,CN(C)CCc1c[nH]c2ccc(NS(=O)(=O)c3cccc4ccccc34)cc12,Partial agonist
6,CN(C)CCc1c[nH]c2ccc(NS(=O)(=O)c3c(Cl)nc4sccn34)cc12,Partial agonist
7,CCCN(CCC)CCc1c[nH]c2ccc(NS(=O)(=O)c3sc4ccc(Cl)cc4c3C)cc12,Partial agonist
8,CCN(CC)CCc1c[nH]c2ccc(NS(=O)(=O)c3cc(Cl)cc(Cl)c3)cc12,Partial agonist
9,Cc1c(S(=O)(=O)Nc2ccc3ccn(CCN(C)C)c3c2)sc2ccc(Cl)cc12,Partial agonist
